Source: PubChem BioAssay (Sanford-Burnham Center for Chemical Genomics)
Rows were chosen to be rich in hits. Some 3.3% of all compounds tested hit in one or more screens of this group.
SENP7 inh – inhibitors of human SENP7 protease | Q9BQF6 | recombinant SENP7, Z-RLRGG-aminoluciferin luminescence, 40 min | AID 434973 | inhibition, % at 5 µM | 1.5% of 330,000 active;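 active = inhibition above about 50% at the single test dose, limit read from the data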;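 note: plate controls were DMSO with enzyme for no effect and no enzyme buffer wells for full effect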
SENP1 inh – SENP1 (human) catalytic domain inhibition; 0.21% of 360,000 active; inhibition, % at 10 µM; AID 624204; recombinant SENP1 catalytic domain, CyPet-SUMO1-YPet FRET cleavage;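 active = inhibition at least 30% at 10 µM, raw YFP signal under a set limit, fluorescence ratio 0.5 to 1.5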;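 note: 0% = enzyme with DMSO and 100% = no enzyme wells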
Target sequence (Q9P0U3 419-644 limits assumed): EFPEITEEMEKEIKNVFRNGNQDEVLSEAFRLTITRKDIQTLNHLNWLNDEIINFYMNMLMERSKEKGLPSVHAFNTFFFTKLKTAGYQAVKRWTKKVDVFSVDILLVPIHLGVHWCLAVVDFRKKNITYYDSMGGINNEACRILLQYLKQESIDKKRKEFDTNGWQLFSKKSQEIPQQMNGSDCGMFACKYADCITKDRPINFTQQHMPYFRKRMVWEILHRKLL
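Compound: 10 µM single point, 0.5% DMSO; Test system: hSENP1 catalytic domain, recombinant; Timing: 50 min reaction at room temperature; Technique: FRET, CFP and YFP emission; Control set: no-enzyme wells low, DMSO-plus-enzyme wells high control.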
SENP6 inh – blocks the human protease SENP6 | Q9GZR1 | Recombinant SENP6 catalytic domain, aminoluciferin luminescence | inhibition, % at 10 µM | 1.8% of 330,000 active | AID 2599;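 active = inhibition above about 50% at the single tested dose, limit read from the data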;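 note: plate controls were DMSO wells with enzyme for no effect and DMSO wells lacking enzyme for full effect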
Target sequence (Q9GZR1 628-1112 limits assumed): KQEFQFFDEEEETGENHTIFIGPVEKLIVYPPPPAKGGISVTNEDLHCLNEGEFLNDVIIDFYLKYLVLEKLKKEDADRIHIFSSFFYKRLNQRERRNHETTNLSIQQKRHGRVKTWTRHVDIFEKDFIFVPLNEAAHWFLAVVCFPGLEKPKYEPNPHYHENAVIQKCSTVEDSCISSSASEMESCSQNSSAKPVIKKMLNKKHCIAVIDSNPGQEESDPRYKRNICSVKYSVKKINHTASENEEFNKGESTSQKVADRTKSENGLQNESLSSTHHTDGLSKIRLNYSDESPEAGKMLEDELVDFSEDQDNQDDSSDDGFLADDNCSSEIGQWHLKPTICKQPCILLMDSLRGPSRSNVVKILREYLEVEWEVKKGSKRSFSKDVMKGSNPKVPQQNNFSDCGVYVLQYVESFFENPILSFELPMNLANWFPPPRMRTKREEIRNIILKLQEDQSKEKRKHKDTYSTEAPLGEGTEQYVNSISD
SENP8 block-1 – SENP8 (human) protease inhibition | inhibition, % at 20 µM | AID 602440 | recombinant SENP8, Nedd8 substrate fluorescence | Q96LD8 | 0.64% of 360,000 active; in the data active = inhibition mostly above about 40%, no sharp cut-off; inactive = mostly below about 27%
NRP1-CendR mod – modulators of CendR peptide binding to human neuropilin-1 | O14786 | FAM-RPARPAR peptide binding to NRP-1, fluorescence polarization | inhibition, % at 25 µM | 0.85% of 360,000 active | AID 602438;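 active = inhibition or corrected inhibition above about 18%, plus a signal ratio from 0.5 to 1.5, limit read from the data, passing the limit was not always enough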
SENP8 block-2 – SENP8 protease inhibition | purified SENP8, Z-RLRGG-aminoluciferin cleavage, luminescence | inhibition, % at 10 µM | 1.2% of 330,000 active; in the data active = inhibition above about 50%
SENP8 conf – confirmation of human SENP8 protease inhibitors | shares compounds with SENP7 inh | inhibition, % at 12.5 µM | AID 488912 | Recombinant SENP8, Z-RLRGG-aminoluciferin luminescence, 60 min | 40% of 6,200 active;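 active = mean inhibition across replicates above about 50%, limit read from the data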
SENP6 conf – confirmation of human SENP6 protease inhibitors; recombinant SENP6, Z-RLRGG-aminoluciferin luminescence; shares compounds with SENP7 inh; 58% of 6,200 active; inhibition, % at 12.5 µM
SENP7 conf – human SENP7 inhibition, confirmed; shares compounds with SENP7 inh; recombinant SENP7, Z-RLRGG-aminoluciferin luminescence, 40 min; inhibition, % at 12.5 µM; 69% of 6,200 active; AID 488917
Casp3 SENP sel – caspase-3 inhibition (SENP selectivity assay) | shares compounds with SENP7 inh | purified caspase-3, Z-DEVD-aminoluciferin luminescence, 60 min | inhibition, % at 12.5 µM | 60% of 6,200 active | AID 488918;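 active = mean inhibition above about 50%, limit read from the data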;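 note: plate controls were enzyme with DMSO for no effect and wells without caspase-3 for full effect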
SENP luc ctr – interferes with luciferase luminescence in SENP counter-screen. shares compounds with SENP7 inh. Pre-incubated SENP8/Z-RLRGG-aminoluciferin, luciferase luminescence interference. AID 488919. 39% of 6,200 active. inhibition, % at 12.5 µM;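 active = mean inhibition above about 50% when retested at one dose, limit read from the data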;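 note: plate controls were DMSO wells with completed reaction for no effect and substrate without enzyme for full effect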
Active calls of the source: *; nt = no result shown.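 Rule for the calls, unless noted: active = mean inhibition above about 50% in the one-dose retest (limit read from the data); inactive = the rest.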

SMILES | SENP7 inh | SENP1 inh | SENP6 inh | SENP8 block-1 | NRP1-CendR mod | SENP8 block-2 | SENP8 conf | SENP6 conf | SENP7 conf | Casp3 SENP sel | SENP luc ctr
Cc1cc2cc(CNC(=O)c3cccc([N+](=O)[O-])c3)ccc2n1C | -6 | 1 | 3 | -9 | 12 | -2 | nt | nt | nt | nt | nt
Oc1ccc(F)cc1-c1cc(-c2ccc3c(c2)OCCO3)n[nH]1 | 75* | 0 | 88* | 11 | -7 | 84* | 88* | 88* | 100* | 59* | 57*
COc1cccc(-c2nc(-c3ccccn3)no2)c1OC | 3 | 9 | -10 | -23 | -10 | -3 | nt | nt | nt | nt | nt
Oc1cccc2ccc(/C=C/c3c(F)cccc3Cl)nc12 | 94* | 3 | 95* | -33 | -7 | 85* | 23 | 60* | 37 | 64* | 4
CCc1nc2c(OCCC3CCCCC3)cccn2c1N(C)C(=O)c1ccc(C)cc1 | nt | -1 | nt | 21 | -6 | nt | nt | nt | nt | nt | nt
CSc1nc2c(cc1C#N)CCC2 | -2 | 0 | -11 | -11 | -7 | 7 | nt | nt | nt | nt | nt
Cc1ccc(-c2nc(Nc3ccccc3)n[nH]2)cc1 | 51* | 1 | 51* | -114 | 0 | 14 | 16 | 35 | 73* | 22 | 25
c1csc(-c2cn3ccc4ccccc4c3n2)c1 | 86* | -7 | 89* | -436 | -12 | 80* | 11 | 90* | 99* | 82* | 84*
COc1ccccc1-c1nc2cc3ccccc3cc2nc1-c1ccccc1 | 4 | -27 | 51* | -144 | -4 | 6 | -4 | 3 | -5 | -3 | -3
COC(=O)c1ccc(COc2c(F)c(F)cc(F)c2F)o1 | -7 | 1 | -16 | 6 | -3 | -13 | nt | nt | nt | nt | nt
COc1ccc(C(=O)COC(=O)c2n[nH]c3ccccc23)c(OC)c1 | 21 | 1 | 51* | -4 | -4 | 25 | 43 | 37 | 69* | 32 | 35
CCCn1c(=O)c(C(=O)OCC)c(O)c2cc(Br)ccc21 | 2 | 3 | 5 | 6 | -17 | 3 | nt | nt | nt | nt | nt
CC(c1ccco1)N(C(=O)COc1ccc(Cl)cc1)c1ccccn1 (configuration not stated) | 2 | -5 | 50* | -5 | -11 | 18 | 30 | 22 | 18 | 53* | 51*
Cn1c(=O)c2cc(NCc3ccccc3)nnc2n(C)c1=O | 5 | -25 | 81* | -83 | 10 | 80* | -3 | -2 | -5 | -4 | -8
O=C(Nc1cnc2ccccn2c1=O)c1ccc(Cl)cc1Cl | 69* | 1 | 66* | -140 | 2 | 7 | 57* | 59* | 76* | 82* | 22
O=C(NC1=C(NC2CCS(=O)(=O)C2)C(=O)c2ccccc2C1=O)c1ccccc1 (configuration not stated) | 46 | 0 | 86* | 87* | 23 | 60* | 1 | 86* | 55* | 93* | 7
COc1ccc(Nc2nc3ccccc3s2)cc1 | 69* | -1 | 75* | 5 | -1 | 62* | 66* | 66* | 89* | 50* | 18
O=c1oc(-c2ccc([N+](=O)[O-])cc2)nc2ccccc12 | -19 | 3 | 7 | 11 | 7 | -4 | nt | nt | nt | nt | nt
Cc1cc(C)cc(NC(=O)C(C)N2C(=O)c3ccccc3C2=O)c1 (configuration not stated) | 7 | -1 | 2 | 11 | -3 | -1 | nt | nt | nt | nt | nt
O=[N+]([O-])c1cccnc1Nc1ccc(Cl)cc1 | nt | 2 | nt | 33 | -6 | nt | nt | nt | nt | nt | nt
COC1OC(O)C(NC(=O)C(F)(F)F)CC1O (configuration not stated) | nt | 1 | nt | 18 | 5 | nt | nt | nt | nt | nt | nt
C/C(=N\NC(=O)c1ccccc1O)c1c(O)cc(C)oc1=O | 69* | -3 | 81* | -73 | 3 | 62* | 13 | 6 | 1 | -3 | -2
CC(C)NC(=O)C1C(c2ccc(C(F)(F)F)cc2)=Nc2ccccc2N1C(=O)c1cccc2ccccc12 (configuration not stated) | nt | 1 | nt | -30 | -1 | nt | nt | nt | nt | nt | nt
O=C(N/N=C/c1cccs1)c1[nH]ncc1Br | 76* | -1 | 76* | 9 | 2 | 50 | 61* | 58* | 86* | 90* | 68*
COc1cccc(NC(=O)Nc2ccccc2SC)c1 | 47 | 0 | 33 | 12 | -3 | 51* | 78* | 72* | 91* | 71* | 72*
SMILES | SENP7 inh | SENP1 inh | SENP6 inh | SENP8 block-1 | NRP1-CendR mod | SENP8 block-2 | SENP8 conf | SENP6 conf | SENP7 conf | Casp3 SENP sel | SENP luc ctr
Oc1cccc(C=Nc2cccc3ccccc23)c1O | 17 | -44 | 54* | -314 | -3 | 36 | 17 | 22 | 9 | 40 | -6
Cc1nc(SCC(N)=O)[nH]c(=O)c1Cc1ccc(OC(C)C)cc1 | 0 | -6 | 64* | 13 | -2 | -5 | 12 | 6 | 12 | 7 | 2
O=C(CSc1nnc2ccccn12)Nc1ccccc1[N+](=O)[O-] | nt | 2 | nt | 13 | 8 | nt | nt | nt | nt | nt | nt
COc1ccc(CC(=O)OCC(=O)Nc2ccc3[nH]c(=O)[nH]c3c2)cc1OC | nt | -8 | nt | 7 | -2 | nt | nt | nt | nt | nt | nt
CC(C)(C)OC(=O)C[C@H]1C/C=C\C[C@@H](CC(=O)N(CCO)Cc2ccccc2)C(=O)NC[C@@H](c2ccccc2)OC1=O | 2 | 3 | 4 | 9 | -2 | -2 | nt | nt | nt | nt | nt
CCc1ccc2oc(C(=O)Nc3cccnc3)c(C)c2c1 | 69* | 0 | 64* | 22 | -1 | 49 | 19 | 67* | 92* | 55* | 10
O=C(c1ccccc1-c1nc(-c2ccc(Cl)cc2)no1)N1CCCC1 | -17 | 0 | -11 | 12 | -6 | -2 | nt | nt | nt | nt | nt
COc1ccc(/C=C2\SC(=S)N(CCCC(=O)N3CCOCC3)C2=O)cc1 | 72* | -22 | 82* | 16 | 11 | 69* | 83* | 76* | 91* | 63* | 60*
COc1ccc(CCCN2CCC(CN3C(=S)NC[C@@H]3Cc3ccccc3)CC2)cc1OC | nt | 0 | nt | 10 | 9 | nt | nt | nt | nt | nt | nt
Cn1c(=NC(=O)c2ccccc2[N+](=O)[O-])sc2cccc(F)c21 | 77* | 3 | 47 | 24 | 6 | 20 | 24 | 25 | 18 | 35 | 0
